Assay results published in ChEMBL document CHEMBL1770130, “Design, synthesis, and in vivo characterization of a novel series of tetralin amino imidazoles as γ-secretase inhibitors: discovery of PF-3084014” (Bioorg Med Chem Lett, 2011).
The source made the active and inactive calls. The calls are words filed in the database; no cut-off is given here.

Columns and labels:
[1] = tested on: Cavia porcellus; assay: Antialzheimer activity in sc dosed guinea pig assessed as reduction of total amyloid beta level in brain after 3 hrs by DELFIA-based ELISA; type: functional
How it was run: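 Guinea pigs dosed sc over a range of doses and brain Aβ1-X measured by DELFIA ELISA at 3 h; brain ED50 derived from the dose–response.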

[2] = Effect on gamma secretase-mediated notch processing in C57BL/6 mouse fetal thymic organ cultures assessed as reduction of B and T-cell populations after 45 mins by FACS analysis
[3] = Ratio of EC50 for gamma secretase-mediated notch processing in C57BL/6 mouse fetal thymic organ cultures to plasma concentration observed at brain ED50 of total beta-amyloid level
How it was run: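 FTOC EC50 divided by the plasma concentration at the brain ED50. That plasma concentration was obtained by linear least-squares regression of dose against measured plasma concentration in guinea pigs.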

[4] = target: Gamma-secretase; assay: Inhibition of gamma-secretase in human H4 cells expressing APP Swedish mutant assessed as inhibition of amyloid beta (1 to x) production by whole cell assay
[5] = target: Gamma-secretase; assay: Inhibition of gamma-secretase in human HeLa cells assessed as inhibition of amyloid beta (1 to 40) production by DELFIA-based immunoassay; type: cell-based
[6] = tested on: human MDR1 (P-gp); assay: Efflux ratio of permeability from basolateral to apical side to apical to basolateral side of MDCK cells expressing human MDR1; type: ADME, cell-based, Canis lupus familiaris; conditions: dog
How it was run: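 MDCK cells transfected with human P-glycoprotein (MDR1); efflux ratio calculated as B→A over A→B permeability.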

[7] = tested on: Cavia porcellus; assay: Antialzheimer activity in guinea pig assessed as reduction of total amyloid beta level in brain at 7 to 32 mg/kg, sc administered 3 doses over 24 hrs measured after 3 hrs last post dose by DELFIA-based ELISA; type: functional, organism-based
How it was run: (§1)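 Guinea pigs dosed sc at 7 or 32 mg/kg three times over 24 h (0, 12, 24 h). Tissues collected 3 h after the final dose, and Aβ measured by DELFIA ELISA; compared with vehicle by one-way ANOVA and Dunnett's test.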

[8] = Plasma concentration in guinea pig at 3.2 mg/kg, sc; type: ADME, organism-based, Cavia porcellus; design: dose 3.2 mg/kg, route subcutaneous; conditions: in vivo
How it was run: (§2)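 Guinea pigs given a single 3.2 mg/kg sc dose; drug concentrations in plasma and brain determined at the 3 h sampling point.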

[9] = Drug concentration in guinea pig brain at 3.2 mg/kg, sc; type: ADME, organism-based, Cavia porcellus; design: dose 3.2 mg/kg, route subcutaneous; conditions: in vivo; how it was run: as §2
[10] = tested on: Cavia porcellus; assay: Antialzheimer activity in guinea pig assessed as reduction of total amyloid beta level in brain at 3.2 mg/kg, sc after 3 hrs by DELFIA-based ELISA; type: functional; design: scale not given: the % may be the effect or the level left; conditions: route subcutaneous
How it was run: (§3)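 Guinea pigs given a single sc dose (3.2–32 mg/kg); brain, CSF and plasma taken at 3 h for the dose–response, or at intervals of 3 to 24 h after 10 mg/kg for the time course. Aβ1-X, Aβ1-40 and Aβ1-42 measured by DELFIA ELISA. Data given as percentage of vehicle; one-way ANOVA with Dunnett's post-hoc versus vehicle, p<0.05.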

[11] = tested on: Cavia porcellus; assay: Antialzheimer activity in guinea pig assessed as reduction of total amyloid beta level in cerebral spinal fluid at 3.2 mg/kg, sc after 3 hrs by DELFIA-based ELISA; type: functional; design: scale not given: the % may be the effect or the level left; conditions: route subcutaneous; how it was run: as §3
[12] = tested on: Cavia porcellus; assay: Antialzheimer activity in guinea pig assessed as reduction of total amyloid beta level in plasma at 3.2 mg/kg, sc after 3 hrs by DELFIA-based ELISA; type: functional; design: scale not given: the % may be the effect or the level left; conditions: route subcutaneous; how it was run: as §3
[13] = tested on: Cavia porcellus; assay: Antialzheimer activity in guinea pig assessed as reduction of total amyloid beta level in brain at 10 mg/kg, sc after 3 to 10 hrs by DELFIA-based ELISA; type: functional, organism-based; design: dose 10 mg/kg; how it was run: as §3
[14] = tested on: Cavia porcellus; assay: Antialzheimer activity in guinea pig assessed as reduction of total amyloid beta level in cerebral spinal fluid at 10 mg/kg, sc after 3 to 10 hrs by DELFIA-based ELISA; type: functional, organism-based; design: dose 10 mg/kg; how it was run: as §3
[15] = tested on: Cavia porcellus; assay: Antialzheimer activity in guinea pig assessed as reduction of total amyloid beta level in plasma at 10 mg/kg, sc after 3 to 10 hrs by DELFIA-based ELISA; type: functional, organism-based; design: dose 10 mg/kg; how it was run: as §3
[16] = tested on: Cavia porcellus; assay: Antialzheimer activity in guinea pig assessed as reduction of total amyloid beta level in brain at 10 mg/kg, sc after 24 hrs by DELFIA-based ELISA; type: functional, organism-based; design: dose 10 mg/kg
How it was run: (§4)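 Guinea pigs dosed once at 10 mg/kg sc, tissues sampled up to 24 h. Aβ1-X in brain, CSF and plasma measured by DELFIA ELISA and expressed as percentage of vehicle; one-way ANOVA with Dunnett's test versus vehicle, p<0.05.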

[17] = tested on: Cavia porcellus; assay: Antialzheimer activity in guinea pig assessed as reduction of total amyloid beta level in cerebral spinal fluid at 10 mg/kg, sc after 24 hrs by DELFIA-based ELISA; type: functional, organism-based; design: dose 10 mg/kg; how it was run: as §4
[18] = tested on: Cavia porcellus; assay: Antialzheimer activity in guinea pig assessed as reduction of total amyloid beta level in plasma at 10 mg/kg, sc after 24 hrs by DELFIA-based ELISA; type: functional, organism-based; design: dose 10 mg/kg; how it was run: as §4
[19] = tested on: Cavia porcellus; assay: Antialzheimer activity in guinea pig assessed as reduction of total amyloid beta level in plasma at 7 to 32 mg/kg, sc administered 3 doses over 24 hrs measured after 3 hrs last post dose by DELFIA-based ELISA; type: functional, organism-based; how it was run: as §1
[20] = tested on: Cavia porcellus; assay: Reduction of marginal zone of B cell populations in guinea pig at 7 mg/kg, sc administered 3 doses over 24 hrs measured after 3 hrs last post dose by FACS analysis; type: organism-based; design: dose 7 mg/kg, route subcutaneous; conditions: in vivo
How it was run: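 Guinea pigs dosed sc at 7 mg/kg at 0, 12 and 24 h. Spleen marginal zone and whole-blood B cells counted by flow cytometry 3 h after the last dose.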

[21] = Ratio of EC50 for gamma secretase-mediated notch processing in C57BL/6 mouse fetal thymic organ cultures to IC50 for APP by whole cell assay

SMILES	ED50 [1] [mg/kg]	EC50 [2] [nM]	IC50 [4] [nM]	IC50 [5] [nM]	efflux ratio [6]	also measured
CCC[C@H](N[C@H]1CCc2cc(F)cc(F)c2C1)C(=O)Nc1cn(C(C)(C)CNC(C)C)cn1	41.2	6100	19.3			Ratio [3]: 3.5
CCC[C@H](NC1CCc2cc(F)cc(F)c2C1)C(=O)Nc1cn(C(C)(C)CN2CCCC2)cn1 (mixture of isomers)			5.4	4.1	1.5	
CCC[C@H](NC1CCc2cc(Cl)ccc2C1)C(=O)Nc1cn(C(C)(C)CN2CCCC2)cn1 (mixture of isomers)			12.4	8.9	1.3	
CCC[C@H](NC1Cc2ccccc2C1)C(=O)Nc1cn(C(C)(C)CN2CCCC2)cn1			272	148	1.8	
CCC[C@H](NC1CCc2cc(F)ccc2C1)C(=O)Nc1cn(C(C)(C)CN2CCCC2)cn1 (mixture of isomers)			19.5	19.3	1.8	
CCC[C@H](NCc1cc(F)cc(F)c1)C(=O)Nc1cn(C(C)(C)CN2CCCC2)cn1			480	499	1.8	
CCC[C@H](NC(CC)CC)C(=O)Nc1cn(C(C)(C)CN2CCCC2)cn1			310	6120	2.3	
CCC[C@H](NC1CCc2ccccc2C1)C(=O)Nc1cn(C(C)(C)CN2CCCC2)cn1 (some centres undefined)			53.9	85.7	2.2	
CCC[C@H](NC(=O)Cc1cc(F)cc(F)c1)C(=O)Nc1cn(C(C)(C)CNCC(C)(C)C)cn1					8.4	
CCC[C@H](NCCc1cc(F)cc(F)c1)C(=O)Nc1cn(C(C)(C)CN2CCCC2)cn1			754	250	1.9	
CCC[C@H](NC1COc2ccccc2C1)C(=O)Nc1cn(C(C)(C)CN2CCCC2)cn1 (some centres undefined)			155	93.3	2.9	
CCC[C@H](N[C@H]1CCc2cc(F)cc(F)c2C1)C(=O)Nc1cn(C(C)(C)CN(C)C)cn1	16.1	3010	4.6			
CCC[C@H](N[C@H]1CCc2cc(F)cc(F)c2C1)C(=O)Nc1cn(C(C)(C)CN2CCOCC2)cn1	2.9	1090	6.9			Ratio [3]: 16.3
CCC[C@H](N[C@H]1CCc2cc(F)cc(F)c2C1)C(=O)Nc1cn(C(C)(C)CN2CCCCC2)cn1	4.1	2560	3.3			Ratio [3]: 46.1
CCC[C@H](N[C@H]1CCc2cc(F)cc(F)c2C1)C(=O)Nc1cn(C(C)(C)CNCC(C)(C)C)cn1 [NIROGACESTAT]	2.3	1830				
CCC[C@H](N[C@H]1CCc2cc(F)cc(F)c2C1)C(=O)Nc1cn(C(C)(C)CNCC(F)(F)F)cn1	14.6	5100	4.9			Ratio [3]: 37.7
CCC[C@H](NC1CCc2cccc(Cl)c2C1)C(=O)Nc1cn(C(C)(C)CN2CCCC2)cn1 (mixture of isomers)			46.8	31	3.3	
CCC[C@H](NCCC(C)C)C(=O)Nc1cn(C(C)(C)CN2CCCC2)cn1			3100	> 10000	4.4	
CCC[C@H](N[C@H]1CCc2cc(F)cc(F)c2C1)C(=O)Nc1cn(C(C)(C)CN2CCCC2)cn1	9.9	3260	2.9			Activity [7]: Active; Cp [8]: 100 ng/mL; Drug uptake [9]: 587 ng/mL; Activity [10]: 33%; Activity [11]: 31%; Activity [12]: 30%; Activity [13]: Active; Activity [14]: Active; Activity [15]: Active; Activity [16]: Active; Activity [17]: inactive; Activity [18]: inactive; Ratio [3]: 9.8; Activity [19]: Active; Activity [20]: Non-toxic; Ratio [21]: > 500
